Experimental data gathered from unrelated publications.
Lines come from different studies, so protocols differ.
Organism: Mycobacterium tuberculosis variant bovis BCG
Effect on: microbial growth

| SMILES | strain | time | MIC |
| --- | --- | --- | --- |
| CO[C@H]1/C=C/O[C@@]2(C)Oc3c(C)c(O)c4c(O)c(c(/C=N/N5CCN(C)CC5)c(O)c4c3C2=O)NC(=O)/C(C)=C\C=C\[C@H](C)[C@H](O)[C@@H](C)[C@@H](O)[C@@H](C)[C@H](OC(C)=O)[C@@H]1C | BCG | – | < 0.2 µg/mL |
| COc1ccc(C=CC(=O)c2ccccc2Br)cc1OC | BCG | 7 days | 25 µg/mL |
| O=C(Nc1ccc2c(c1)OC(F)(F)O2)Nc1ccc(Cl)c(C(F)(F)F)c1 | BCG | – | 3 µM |
| COc1ccc(C=CC(=O)c2ccc(Cl)cc2Cl)cc1OC | BCG | 7 days | 200 µg/mL |
| Fc1ccc(COc2ccccc2CNCc2cccnc2)cc1 | ATCC35734 BCG | – | > 62.5 µM |
| COc1ccc(C=CC(=O)c2ccccc2Cl)cc1OC | BCG | 7 days | 12.5 µg/mL |
| c1ccc(COc2ccccc2CNCc2cccnc2)cc1 | ATCC35734 BCG | – | > 62.5 µM |
| CO[C@H]1/C=C/O[C@@]2(C)Oc3c(C)c(O)c4c(O)c(c(/C=N/N5CCN(C)CC5)c(O)c4c3C2=O)NC(=O)/C(C)=C\C=C\[C@H](C)[C@H](O)[C@@H](C)[C@@H](O)[C@@H](C)[C@H](OC(C)=O)[C@@H]1C | BCG | 6 days | < 0.78 µM |
| CNC(=O)c1cc(Oc2ccc(NC(=O)Nc3ccc(Cl)c(C(F)(F)F)c3)cc2)ccn1 | BCG | – | 12.5 µM |
| Fc1ccc(COc2ccccc2CNCc2ccccc2)cc1 | ATCC35734 BCG | – | > 62.5 µM |
